Only some compounds are listed: those with a hit (about 7.2% of all), similar ones and a draw of the others.
M1 agonist: agonists of M1 muscarinic receptor | CHO-M1 cells, Fluo-4 calcium fluorescence, agonist mode; hits give high values | B-score at 10 µM | 64,000 tested, 3% active | AID 626;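 active = fluorescence rise, raw or as B-score row- and column-corrected plate score, outside the 99.7% band of its plate's samples, either direction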
BAP1 block: human BAP1 deubiquitinase inhibition | 72,000 tested, 0.48% active | calls only at 20 µM | AID 436 | recombinant BAP1, Ub-AMC hydrolysis fluorescence kinetic; hits give low values | Q92560;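 active = activity remaining at or below 50% of control, provided the compound also passes the data quality filters; inactive = the rest, including low values that fail the filters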
HEK293 NFkB inh: inhibitors of the PMA/ionomycin-induced NF-kB reporter in HEK293 cells; HEK-293 NF-kB luciferase reporter, luminescence; inhibition, % at 3 µM; 62,000 tested, 0.21% active; AID 465;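 active = inhibition above the mean of all tested compounds plus 3 SD, cut at about 40% in these data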
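System – HEK-293 cells with stable firefly luciferase reporter driven by four HIV NF-kB elements · Doses – one dose, 3 µM · Schedule – 1 h compound pre-incubation, 16 h PMA/ionomycin at 37 °C · Technique – luminescence from luciferase substrate reagent · Measure – percent inhibition normalized per plate to DMSO and reference-inhibitor controls · Replicates – tested once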
DAT uptake mod: modulates human dopamine transporter uptake under cocaine; Q01959; LLC-PK1 hDAT cells, [14C]-dopamine uptake with cocaine IC80; actives deviate in either direction; B-score at 10 µM; 110,000 tested, 1.3% active; AID 449768;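 active = Z score or B-score, a plate-position-corrected score, falls beyond the plate's 99.7% confidence bounds, in either direction; inactive = both scores lie inside the 99.7% bounds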
M1 antagonist: antagonists of rat M1 muscarinic receptor | 64,000 tested, 3.4% active | CHO-M1 cells, Fluo-4 calcium, ACh EC80 antagonist mode; hits give low values | B-score at 10 µM;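 active = calcium fluorescence response, raw or row-and-column corrected B-score, differing from the plate sample mean either way at a set confidence level, mostly lower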
D1 mod: allosteric modulators of human D1 dopamine receptor | P21728 | HEK293 D1, CRE-luciferase, dopamine EC30 potentiation; actives deviate in either direction | B-score at 10 µM | 58,000 tested, 5.9% active;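 active = luminescence count or its row- and column-corrected plate score outside the 99.7% band of the plate's sample wells, on either side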
Target sequence (P21728 whole entry, looked up): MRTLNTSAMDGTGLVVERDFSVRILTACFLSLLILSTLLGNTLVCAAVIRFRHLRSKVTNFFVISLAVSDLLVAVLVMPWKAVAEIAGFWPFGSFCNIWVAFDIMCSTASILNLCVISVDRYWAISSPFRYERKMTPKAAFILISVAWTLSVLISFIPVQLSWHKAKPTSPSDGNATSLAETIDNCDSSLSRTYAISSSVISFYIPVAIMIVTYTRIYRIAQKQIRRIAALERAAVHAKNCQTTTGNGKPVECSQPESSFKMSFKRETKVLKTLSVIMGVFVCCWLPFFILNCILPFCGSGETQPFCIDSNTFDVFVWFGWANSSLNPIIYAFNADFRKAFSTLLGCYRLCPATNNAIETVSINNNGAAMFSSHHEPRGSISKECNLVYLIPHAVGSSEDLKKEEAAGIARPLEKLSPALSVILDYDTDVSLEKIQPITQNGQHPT
M1 antag conf: M1 muscarinic receptor (rat) antagonism, confirmed | shares compounds with M1 antagonist | CHO-M1 cells, Fluo-4 calcium, ACh EC80 antagonism; hits give low values | calcium response (max-min fluorescence) at 10 µM | 1,700 tested, 43% active;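 active = calcium response below the same-plate mean of wells given acetylcholine alone at its 80%-effect dose, minus 3 SD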
mGluR4 antag: mGluR4 (human) activity, M1 antagonist secondary assay | 1,700 tested, 0.9% active | AID 678 | CHO-mGluR4 calcium flux, Fluo-4 fluorescence, glutamate EC80; hits give low values | shares compounds with M1 antagonist | fluorescence response (max-min) at 10 µM;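 active = fluorescence response below the plate's average for near-maximal glutamate wells, less 3 SD of those wells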;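 also: raw unnormalized fluorescence span taken in the window right after glutamate addition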
Hits are given with their value; – = inactive; · = no result given.

SMILES	M1 agonist	BAP1 block	HEK293 NFkB inh	DAT uptake mod	M1 antagonist	D1 mod	M1 antag conf	mGluR4 antag
CCc1ccccc1OCCCCN1CCCC1	–	–	–	–	-4.3	-3.1	–	–
Cc1ccc([N+](=O)[O-])cc1N1C(=O)C2C3C=CC(C4CC34)C2C1=O (centres undefined)	·	–	·	·	·	·	·	·
COc1ccc(N2C(=O)CSC23C(=O)N2CCCc4cccc3c42)cc1 (centres undefined)	–	–	–	–	-16.9	–	28.3	–
Cc1ccc(OCC(=O)Nc2ccc(N3CCCC3)cc2)cc1C	–	–	–	–	-3.64	–	–	–
Cc1ccccc1-n1c(-c2ccc(C(C)(C)C)cc2)n[nH]c1=S	·	–	·	·	·	·	·	·
CC12CC3CC(C1)CC(NC(=O)c1ccc4ccccc4n1)(C3)C2	·	–	·	·	·	·	·	·
CC1CCCN(CCCNC(=O)c2coc3nc4ccccc4nc23)C1 (centres undefined)	–	–	–	–	-1.81	–	365	–
Cc1ccc2[nH]c3c(N4CCCCCC4)ncnc3c2c1	–	–	·	·	-2.74	·	387	178
CSc1nc(N(CCO)CCO)c2sc3nc(-c4ccco4)c4c(c3c2n1)CCC4	–	·	–	–	-3.9	–	–	–
COC(=O)c1cccc(C(=O)Oc2ccc3ccccc3c2Br)n1	·	–	·	·	·	·	·	·
Cc1cccc2cc(CN(CC3CCCO3)C(=O)NC3CCCCC3)c(=O)[nH]c12 (centres undefined)	–	–	–	–	–	–	·	·
O=C(CC(c1ccccc1O)N1CCCCC1)N1CCCCC1 (centres undefined)	–	·	·	–	-17	–	84	–
O=S(=O)(c1ccc(OCC(O)CN2CCc3ccccc3C2)cc1)N1CCOCC1 (centres undefined)	–	–	–	–	-3.7	–	422	–
CCn1c(-c2cccc(Br)c2)n[nH]c1=S	–	–	–	–	–	–	·	·
CC(=O)c1cccc(NC(=O)c2ccccc2Br)c1	·	–	·	·	·	·	·	·
Cc1ccc(SCCCCN2C(=O)NC(C)(C)C2=O)cc1	–	–	–	–	-2.06	–	–	–
CC(C)CC(=O)N1CCN(C(=O)c2cccc(F)c2)CC1	–	–	–	–	-2.2	–	–	–
O=C(NC1=NCCS1)C1Cc2ccccc2CN1C(=O)c1ccccc1 (centres undefined)	–	–	–	–	–	–	·	·
CCOC(=O)c1cc(-c2cccs2)nn1CCC#N	–	–	–	–	–	·	·	·
CN1C(=O)c2c(sc3c2CCCC3)NC1c1ccccc1O (centres undefined)	–	·	·	–	-2.7	–	–	–
N#Cc1nc(-c2ccc(F)cc2)oc1NCc1cccc2c1OCO2	–	–	–	–	–	–	·	·
Cc1c(N(C)C)nc2ccccc2c1N	–	–	–	–	-2.32	–	–	–
CCC(=O)Nc1ccc(N2CCN(Cc3ccccc3F)CC2)cc1	–	·	–	–	-2.6	–	–	–
Cc1cc(C)n(-c2nc3c(c(=O)[nH]c(=O)n3C)n2CCc2ccccc2)n1	–	–	–	–	–	–	·	·
CCOc1ccc(S(=O)(=O)Nc2cc(Cl)ccc2O)cc1	–	–	–	–	-3.06	–	457	–
SMILES	M1 agonist	BAP1 block	HEK293 NFkB inh	DAT uptake mod	M1 antagonist	D1 mod	M1 antag conf	mGluR4 antag
Cc1onc(-c2ccccc2Cl)c1C(=O)Nc1ccc(-c2nnc3n2CCCCC3)cc1	–	–	–	–	-2.3	–	408	–
CCn1c(CNc2ccccc2Cl)nnc1SCC(=O)OC1CCCCC1	–	–	–	–	-4.7	–	370	–
CCOC(=O)C(NC(C)=O)C(O)c1cccc(N)c1 (centres undefined)	·	–	·	·	·	·	·	·
Clc1ccc2c(N3CCCC3)ccnc2c1	–	·	–	–	-3	–	–	–
O=C(OCC1CCCN2CCCCC12)c1ccc2c(c1)OCO2 (centres undefined)	–	–	–	–	-4.8	–	–	–
CCCCOc1ccc(-c2nnn(C(C)C(=O)OCC)n2)cc1 (centres undefined)	–	–	–	–	–	–	·	·
COc1ccccc1N=c1oc2ccccc2cc1C(=O)Nc1cccc(C(F)(F)F)c1	·	–	·	·	·	·	·	·
CCOC(=O)c1c(-c2ccc(Br)cc2)csc1NC(=O)C#Cc1ccccc1	·	–	·	·	·	·	·	·
COC(=O)c1sccc1NC(=O)c1cc(-c2ccccc2Cl)nc2ccccc12	·	–	·	·	·	·	·	·
Cc1ccc(S(=O)(=O)N(Cc2ccccc2)c2ccccc2)cc1	·	–	·	·	·	·	·	·
COc1ccccc1C(c1nnnn1C1CCCC1)N1CCN2CCCC2C1 (centres undefined)	–	–	–	–	-3.77	·	473	–
COC(=O)C1=C(NC(=O)c2ccc(OC)cc2OC)CCS1	·	–	·	·	·	·	·	·
COc1ccc(-c2nc(SC)n(C)c(=O)c2C#N)cc1OC	–	·	–	–	–	·	·	·
COCCSc1nc2sc3c(c2c(=O)n1-c1ccccc1)CCN(C)C3	–	·	–	–	-3	·	–	–
CC(=O)CC1OC(=O)C(Br)=C1NCc1ccccc1 (centres undefined)	–	–	–	–	-2.3	–	–	–
Cc1ccc(-c2nnc3ccc(SCC(=O)N4CCCCC4)nn23)cc1	–	–	–	·	–	–	·	·
COC(=O)c1cc2sc(Cl)cc2n1Cc1nc(-c2ccccc2)oc1C	·	·	·	–	·	·	·	·
CCN1CCN(c2cc(C)c3cc(NC(=O)c4cnccn4)ccc3n2)CC1	–	–	–	–	–	–	·	·
c1cnc(N2CC[N+]3(CCCC3)CC2)nc1	–	–	–	–	-5	–	163	–
COc1cccc(CC(=O)NCC2COc3ccccc3O2)c1OC (centres undefined)	–	–	–	–	-11.5	–	–	–
COc1ccc(C2CC(=O)C3=C(C2)Nc2ccccc2NC3c2ccccc2OCc2ccccc2)cc1 (centres undefined)	·	–	·	·	·	·	·	·
CCOC(=O)CSc1nc2c(c(=O)[nH]c(=O)n2C)n1C/C=C(/C)Cl	–	–	–	–	–	–	·	·
COc1ccc(Oc2c(C)oc3c(CN(C)C)c(O)ccc3c2=O)cc1	–	·	–	–	-7.49	·	371	–
Cc1cc(/C=C(/C#N)c2cccc(F)c2)c(C)n1-c1cccnc1	–	–	–	–	-5	–	–	–
CC(C)c1ccc(O)c(N)c1	–	–	·	–	-2.6	·	–	–
CCC(=O)Nc1ccc(NC(=O)CN2CCCC(C)C2)c(Cl)c1 (centres undefined)	–	–	–	–	-2.81	–	–	–
CCN1C=C(Cc2cccs2)C2=C(C1)C(c1cccs1)C(C#N)=C(N)O2 (centres undefined)	–	–	–	–	-3.84	–	–	170
COc1ccc(CNC(=O)C2CC(c3ccc(F)cc3)=NO2)cc1 (centres undefined)	–	–	–	–	–	–	·	·

Screening data from PubChem BioAssay.
